Laboratory results taken from paper PMC10150180 (Acta Pharmaceutica Sinica. B, 2023).
pKd: −log10 of the molar value. One block for each molecule: values may come before it. Peptide text beside a SMILES is read from it. * marks the point of attachment. Cbz = O=C(OCc1ccccc1)*

Experiments:
[1] = target: TRIB3 (immobilized on CM5 sensor chips) (UniProt Q96RU7); assay: SPR
AEC2s = format: cell-based, mouse; settings: 3D Matrigel co-culture with MLg2908 cells, Day 14, n = 3
Method in brief: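 Mouse AEC2s were sorted as DAPI-negative, lineage-negative, EpCAM-positive cells from lineage-depleted lung cells. 5 × 10^3 cells were embedded in Matrigel/DMEM (1:1) with 2 × 10^5 MLg2908 cells in Transwell inserts. Lower-chamber DMEM contained ITS, 10% FBS and antibiotics, changed daily. On Day 14, colonies above a size cutoff were counted by microscopy. CFE = colonies / input AEC2s.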

mBLM-challenged mice = assay: MX69; format: in vivo, mouse; settings: n = 5
Method in brief: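 Mice under avertin anaesthesia (400 mg/kg i.p.) received intratracheal bleomycin, 1 U/kg in LPS-free PBS, six times at 14-day intervals. The MDM2 inhibitor was given at 100 mg/kg/day i.p. for 3 days after every challenge and for 3 days before sacrifice. Read-outs: Slug immunoblot in sorted AEC2s (GAPDH loading control), right-lung hydroxyproline, Masson staining, and AEC2 colony-forming efficiency.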

[2] = tested on: SLUG degradation in AEC2s; assay: SLUG degradation in AEC2s with cycloheximide plus 3MA or MG132; format: cell-based, mouse; settings: CHX 10 μg/mL with 3 MA 5 mmol/L or MG132 10 μmol/L

UniProt Q96RU7, sequence (Q96RU7 whole entry): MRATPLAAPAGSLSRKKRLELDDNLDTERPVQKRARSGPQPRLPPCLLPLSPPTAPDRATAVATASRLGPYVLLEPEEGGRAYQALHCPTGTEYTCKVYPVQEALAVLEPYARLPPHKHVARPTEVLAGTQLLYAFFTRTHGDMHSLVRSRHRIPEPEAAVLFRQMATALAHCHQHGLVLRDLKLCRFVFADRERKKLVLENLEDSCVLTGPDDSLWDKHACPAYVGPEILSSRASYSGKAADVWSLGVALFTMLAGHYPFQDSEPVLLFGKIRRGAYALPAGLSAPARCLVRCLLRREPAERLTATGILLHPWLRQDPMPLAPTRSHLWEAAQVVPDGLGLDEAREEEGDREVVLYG

- pKd [1]: 7.34
Molecule: MR2 (from UniProt Q00987 460-470) (peptide)

- CFE of AEC2s (AEC2s): decreased
Molecule: C[S+]([O-])c1ccc(-c2nc(-c3ccncc3)c(-c3ccc(F)cc3)[nH]2)cc1 (stereo not shown) [SB203580]

- CFE of AEC2s (AEC2s): decreased
Molecule: Oc1c2ccccc2c2c3c(cccc13)N=N2 [SP600125]

Molecule: Cc1ccc(NS(=O)(=O)c2ccc3c(c2)C2C=CCC2C(c2ccc(C(=O)O)cc2)N3)cc1C (stereo not shown) [MX69]
- level of Slug in AEC2s (mBLM-challenged mice; AEC2s isolated from fibrotic mice but not control mice, immunoblot): increased
- protein level of MDM2 in AEC2s (mBLM-challenged mice; AEC2s isolated from fibrotic mice, immunoblot): decreased
- capacity of AEC2s mediated LAR (colony-forming efficiency) (mBLM-challenged mice; AEC2s sorted from MX69 treated mBLM mice): further declined

Molecule: CC(C)C[C@@H](C=O)NC(=O)[C@H](CC(C)C)NC(=O)[C@H](CC(C)C)NC(=O)OCc1ccccc1 [MG132] (Cbz-Leu-Leu-Leu-aldehyde)
- SLUG degradation [2]: suppressed
